Data taken from ChEMBL document CHEMBL3085768, “Structure-guided design of potent diazobenzene inhibitors for the BET bromodomains” (J Med Chem, 2013).
Calls of active or inactive are those of the source. No cut-off for these calls is given here.

Experiments:
[1] = biological target: T1, Bromodomain-containing protein 4 (Homo sapiens, UniProt O60885); test: Displacement of fluorescein-labeled MS574 from recombinant human BRD4 BrD1 after 1 hr by fluorescence anisotropy assay
Procedure, shortened: (§1)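 Competition fluorescence anisotropy with His-tag-removed recombinant bromodomain (Ni-IDA purified, thrombin cleaved) at 0.25–1 µM, chosen so that 50–80% of probe is bound. FITC-labeled probe at 80 nM (≤2Kd), unlabeled ligand titrated, in PBS pH 7.4, read after 1 h at 25 °C. IC50 from curve fit, converted to Ki with the Nikolovska-Coleska correction to Cheng-Prusoff (one-site competitive). The resolvable Ki is limited by the probe Kd.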

[2] = biological target: T2, Bromodomain-containing protein 7 (Homo sapiens, UniProt Q9NPI1); test: Displacement of fluorescein-labeled MS226 from recombinant human BRD7 after 1 hr by fluorescence anisotropy assay; procedure, shortened: as §1
T2 sequence (Q9NPI1 whole entry): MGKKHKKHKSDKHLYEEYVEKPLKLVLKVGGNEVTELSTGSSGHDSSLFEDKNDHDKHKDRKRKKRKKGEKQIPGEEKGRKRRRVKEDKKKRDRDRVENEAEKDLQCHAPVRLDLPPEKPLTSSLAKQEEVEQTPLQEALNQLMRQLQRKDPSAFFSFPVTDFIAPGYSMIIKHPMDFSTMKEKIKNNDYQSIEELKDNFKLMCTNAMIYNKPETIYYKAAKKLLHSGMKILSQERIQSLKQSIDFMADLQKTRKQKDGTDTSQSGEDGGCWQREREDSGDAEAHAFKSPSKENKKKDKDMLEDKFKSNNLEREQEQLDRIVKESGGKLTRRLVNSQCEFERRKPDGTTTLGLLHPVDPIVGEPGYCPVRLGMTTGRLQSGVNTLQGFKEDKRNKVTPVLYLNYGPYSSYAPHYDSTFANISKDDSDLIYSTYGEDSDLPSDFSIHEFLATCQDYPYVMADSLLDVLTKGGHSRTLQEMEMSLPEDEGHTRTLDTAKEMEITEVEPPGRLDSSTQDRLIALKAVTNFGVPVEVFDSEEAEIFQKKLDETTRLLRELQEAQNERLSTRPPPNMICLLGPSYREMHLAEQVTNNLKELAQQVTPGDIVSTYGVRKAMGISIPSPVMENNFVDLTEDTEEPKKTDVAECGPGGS

RAW264.7 = test: Cytotoxicity against mouse RAW264.7 cells assessed as cell viability up to 100 uM after 24 hrs by MTT assay; format: cell-based; settings: raw264.7, 24 h
Procedure, shortened: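 RAW264.7 macrophages seeded at 1 × 10^4 cells/well, settled 18 h at 37 °C, then exposed to inhibitors up to 100 µM for 24 h. Compounds were predissolved in DMSO and diluted in medium, final DMSO 0.05% (v/v). MTT (4 mg/ml) was added for 4 h at 37 °C, formazan solubilized in DMSO, and absorbance read at 570/630 nm.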

[3] = biological target: T3, Bromodomain-containing protein 3 (Homo sapiens, UniProt Q15059); test: Displacement of fluorescein-labeled MS574 from recombinant human BRD3 BrD2 after 1 hr by fluorescence anisotropy assay; procedure, shortened: as §1
T3 sequence (Q15059 whole entry): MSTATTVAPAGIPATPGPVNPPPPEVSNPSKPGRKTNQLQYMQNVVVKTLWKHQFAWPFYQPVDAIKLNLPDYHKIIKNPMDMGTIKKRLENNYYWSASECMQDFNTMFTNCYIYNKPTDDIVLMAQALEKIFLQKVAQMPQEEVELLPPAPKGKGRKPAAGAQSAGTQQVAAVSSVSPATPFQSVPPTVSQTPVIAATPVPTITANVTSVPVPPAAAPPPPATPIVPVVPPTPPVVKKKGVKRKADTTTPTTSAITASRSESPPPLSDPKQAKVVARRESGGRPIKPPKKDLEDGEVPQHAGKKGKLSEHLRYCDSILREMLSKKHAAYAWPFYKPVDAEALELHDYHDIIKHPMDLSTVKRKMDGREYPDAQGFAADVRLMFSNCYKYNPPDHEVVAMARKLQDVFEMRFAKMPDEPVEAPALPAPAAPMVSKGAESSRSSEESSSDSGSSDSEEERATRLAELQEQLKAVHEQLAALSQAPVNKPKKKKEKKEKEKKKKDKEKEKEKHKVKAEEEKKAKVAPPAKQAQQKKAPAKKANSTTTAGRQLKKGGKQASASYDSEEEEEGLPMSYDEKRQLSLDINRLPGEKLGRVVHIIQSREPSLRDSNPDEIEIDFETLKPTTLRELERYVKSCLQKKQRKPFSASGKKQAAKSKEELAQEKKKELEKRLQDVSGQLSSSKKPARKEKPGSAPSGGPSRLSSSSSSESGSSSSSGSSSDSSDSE

[4] = biological target: T3, Bromodomain-containing protein 3; test: Displacement of fluorescein-labeled MS574 from recombinant human BRD3 BrD1 after 1 hr by fluorescence anisotropy assay; procedure, shortened: as §1
[5] = biological target: T4, Bromodomain-containing protein 4 (Mus musculus, UniProt Q9ESU6); test: (§2) Inhibition of BRD4 in LPS-stimulated mouse RAW264.7 cells assessed as inhibition of NF-kappaB-mediated nitric oxide production preincubated for 30 mins followed by LPS stimulation measured after 24 hrs by spectrophotometric analysis; format: cell-based
Procedure, shortened: (§3)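 RAW264.7 cells in DMEM/10% FBS, plated at 3 × 10^5 cells/mL, pretreated with inhibitor 30 min, then LPS (1 µg/mL) plus inhibitor for 24 h. Inhibitor concentrations 0.28–50000 nM from DMSO stock, final DMSO 0.05% (v/v). Nitrite in the supernatant was measured spectrophotometrically at 520 nm.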

[6] = biological target: Bromodomain-containing protein 4 (Mus musculus) (UniProt Q9ESU6); test: as §2; format: cell-based; procedure, shortened: as §3
[7] = biological target: T4, Bromodomain-containing protein 4; test: (§4) Inhibition of BRD4 in LPS-stimulated mouse RAW264.7 cells assessed as inhibition of NF-kappaB-mediated IL-6 expression preincubated for 30 mins followed by LPS stimulation measured after 24 hrs by ELISA; format: cell-based
Procedure, shortened: (§5)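 RAW264.7 cells grown in DMEM/10% FBS at 37 °C, 5% CO2, plated at 3 × 10^5 cells/mL, pretreated with inhibitor for 30 min. Medium was then replaced with LPS (1 µg/mL) plus inhibitor for 24 h. Compounds were diluted from DMSO to 0.28–50000 nM, final DMSO 0.05% (v/v). Supernatant IL-6 was measured by mouse ELISA read at 570 nm.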

[8] = biological target: Bromodomain-containing protein 4 (Mus musculus) (UniProt Q9ESU6); test: as §4; format: cell-based; procedure, shortened: as §5
[9] = biological target: Nucleosome-remodeling factor subunit BPTF (Homo sapiens, UniProt Q12830); test: Displacement of fluorescein-labeled MS239 from recombinant human BPTF after 1 hr by fluorescence anisotropy assay; procedure, shortened: as §1
[10] = biological target: Histone acetyltransferase KAT2B (Homo sapiens, UniProt Q92831); test: Displacement of fluorescein-labeled MS239 from recombinant human PCAF after 1 hr by fluorescence anisotropy assay; procedure, shortened: as §1
Sequence of Histone acetyltransferase KAT2B (Q92831 whole entry): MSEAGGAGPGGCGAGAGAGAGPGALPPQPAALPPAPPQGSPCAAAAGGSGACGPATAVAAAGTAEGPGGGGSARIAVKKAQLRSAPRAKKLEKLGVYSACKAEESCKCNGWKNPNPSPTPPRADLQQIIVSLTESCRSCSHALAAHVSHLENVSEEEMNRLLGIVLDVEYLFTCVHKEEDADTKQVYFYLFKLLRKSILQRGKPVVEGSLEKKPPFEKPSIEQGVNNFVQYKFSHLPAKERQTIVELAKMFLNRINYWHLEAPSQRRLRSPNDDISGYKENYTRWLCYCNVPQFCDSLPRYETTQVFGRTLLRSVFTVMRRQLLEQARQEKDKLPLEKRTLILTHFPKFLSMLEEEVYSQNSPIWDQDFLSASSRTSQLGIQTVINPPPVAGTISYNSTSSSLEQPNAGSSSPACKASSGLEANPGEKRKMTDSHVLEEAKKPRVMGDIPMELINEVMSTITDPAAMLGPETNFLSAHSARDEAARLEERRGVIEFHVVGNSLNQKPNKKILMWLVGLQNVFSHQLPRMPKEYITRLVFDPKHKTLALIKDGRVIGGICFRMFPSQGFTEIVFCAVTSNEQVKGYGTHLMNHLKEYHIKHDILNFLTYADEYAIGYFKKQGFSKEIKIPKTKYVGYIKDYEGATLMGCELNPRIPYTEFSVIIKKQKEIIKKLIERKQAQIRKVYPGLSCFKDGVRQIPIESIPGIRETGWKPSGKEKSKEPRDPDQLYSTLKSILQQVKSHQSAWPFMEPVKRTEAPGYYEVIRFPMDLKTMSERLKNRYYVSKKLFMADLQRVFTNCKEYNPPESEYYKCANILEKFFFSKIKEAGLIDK

[11] = biological target: T1, Bromodomain-containing protein 4; test: Displacement of fluorescein-labeled MS574 from recombinant human BRD4 BrD2 after 1 hr by fluorescence anisotropy assay; procedure, shortened: as §1
[12] = biological target: SWI/SNF-related matrix-associated actin-dependent regulator of chromatin subfamily A member 4 (Homo sapiens, UniProt P51532); test: Displacement of fluorescein-labeled MS239 from recombinant human SMARCA4 bromodomain after 1 hr by fluorescence anisotropy assay; procedure, shortened: as §1
Sequence of SWI/SNF-related matrix-associated actin-dependent regulator of chromatin subfamily A member 4 (P51532 whole entry): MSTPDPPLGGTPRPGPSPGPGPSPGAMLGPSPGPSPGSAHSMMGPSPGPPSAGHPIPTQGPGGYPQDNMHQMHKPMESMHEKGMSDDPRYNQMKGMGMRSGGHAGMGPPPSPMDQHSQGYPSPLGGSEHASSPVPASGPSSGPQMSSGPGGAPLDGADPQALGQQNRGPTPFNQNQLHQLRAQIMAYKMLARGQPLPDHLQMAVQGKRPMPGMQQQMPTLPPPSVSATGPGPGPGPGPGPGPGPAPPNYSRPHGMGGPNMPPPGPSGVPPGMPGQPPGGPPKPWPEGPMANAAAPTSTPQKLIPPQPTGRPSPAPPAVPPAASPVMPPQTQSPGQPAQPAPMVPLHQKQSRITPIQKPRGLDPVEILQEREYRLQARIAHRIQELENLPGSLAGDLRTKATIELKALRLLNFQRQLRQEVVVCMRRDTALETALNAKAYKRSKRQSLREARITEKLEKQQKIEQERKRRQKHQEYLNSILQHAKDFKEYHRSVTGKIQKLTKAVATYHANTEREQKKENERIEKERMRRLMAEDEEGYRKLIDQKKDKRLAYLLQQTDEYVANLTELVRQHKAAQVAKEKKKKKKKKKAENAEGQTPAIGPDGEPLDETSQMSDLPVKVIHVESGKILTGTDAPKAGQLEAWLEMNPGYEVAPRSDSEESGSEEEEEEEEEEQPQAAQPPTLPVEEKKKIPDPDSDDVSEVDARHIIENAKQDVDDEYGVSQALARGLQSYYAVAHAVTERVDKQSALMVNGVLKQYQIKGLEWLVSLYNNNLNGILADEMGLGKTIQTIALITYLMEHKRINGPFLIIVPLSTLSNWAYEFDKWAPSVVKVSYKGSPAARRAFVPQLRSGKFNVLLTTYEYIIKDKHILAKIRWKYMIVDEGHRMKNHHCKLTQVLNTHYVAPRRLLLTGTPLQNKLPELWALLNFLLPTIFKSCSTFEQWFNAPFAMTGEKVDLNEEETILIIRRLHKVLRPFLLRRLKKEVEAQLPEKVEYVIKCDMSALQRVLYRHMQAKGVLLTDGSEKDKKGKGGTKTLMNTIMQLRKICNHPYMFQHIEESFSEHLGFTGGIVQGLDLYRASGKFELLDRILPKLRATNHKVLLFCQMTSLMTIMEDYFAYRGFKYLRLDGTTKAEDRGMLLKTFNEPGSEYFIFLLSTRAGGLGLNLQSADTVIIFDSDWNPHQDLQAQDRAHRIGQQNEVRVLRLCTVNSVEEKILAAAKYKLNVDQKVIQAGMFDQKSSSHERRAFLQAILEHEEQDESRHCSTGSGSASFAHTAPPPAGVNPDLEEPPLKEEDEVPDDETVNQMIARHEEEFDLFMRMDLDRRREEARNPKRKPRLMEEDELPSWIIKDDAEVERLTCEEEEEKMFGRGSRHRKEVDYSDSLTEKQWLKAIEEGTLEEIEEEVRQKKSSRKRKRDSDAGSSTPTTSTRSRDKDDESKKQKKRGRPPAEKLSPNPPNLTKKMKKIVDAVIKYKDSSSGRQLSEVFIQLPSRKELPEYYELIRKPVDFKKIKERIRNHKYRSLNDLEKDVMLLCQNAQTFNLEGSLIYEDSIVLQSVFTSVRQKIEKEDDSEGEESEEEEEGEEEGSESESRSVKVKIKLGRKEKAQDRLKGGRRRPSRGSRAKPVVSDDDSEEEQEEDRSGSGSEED

CREB-binding protein = CREB-binding protein (Homo sapiens, UniProt Q92793); test: Displacement of fluorescein-labeled MS226 from recombinant human CBP bromodomain after 1 hr by fluorescence anisotropy assay; procedure, shortened: as §1

| Compound | Ki ([1]; read-out: Ki) [µM] | Ki [2] [µM] | Activity (RAW264.7) | Ki [3] [µM] | Ki [4] [µM] | IC50 [5] [µM] | inhibition [6] | IC50 [7] [µM] | inhibition [8] | Ki [11] [µM] | Ki [12] [µM] | Ki (CREB-binding protein) [µM] | other results |
| --- | --- | --- | --- | --- | --- | --- | --- | --- | --- | --- | --- | --- | --- |
| Cc1cc(/N=N/c2ccc(S(=O)(=O)Nc3ccccn3)cc2)c(N)c(C)c1O | 0.15 | < 1.43 | Non-toxic | 0.22 | 0.29 | 38.1 | Dose-dependent effect | 23.2 | Dose-dependent effect | 0.44 | < 6.56 | 5.12 | Ki ([1]; read-out: pKi (converted)): 0.151 µM; Ki [9]: < 1.7 µM; Ki [10]: < 3.34 µM |
| Cc1cc(/N=N/c2ccc(S(=O)(=O)Nc3ccccn3)cc2)cc(C)c1O | 0.91 | 3.54 | Non-toxic | 2.48 | 1.64 | 46.3 | Dose-dependent effect | 16 | Dose-dependent effect | 4.3 | < 6.56 | 7.15 | Ki ([1]; read-out: pKi (converted)): 0.912 µM |
| Cc1cc(/N=N/c2ccc(S(=O)(=O)Nc3ccccn3)cc2)c(N)c(Cl)c1O |  | < 1.43 | Non-toxic | 0.32 | 0.24 | 3.4 | Dose-dependent effect | 3.8 | Dose-dependent effect |  | < 6.56 | 5.59 | Ki [9]: 1.62 µM; Ki [10]: < 3.34 µM |
| Cc1cc(/N=N/c2ccc(S(=O)(=O)Nc3ccccn3)cc2)c(N)cc1O |  | 2.72 | Non-toxic | 0.14 | 0.1 | 3.8 | Dose-dependent effect | 4.9 | Dose-dependent effect |  | 7.97 | 2.18 | Ki [9]: 6.06 µM; Ki [10]: 5.52 µM |
| Cc1cc(/N=N/c2ccc(S(=O)(=O)Nc3ccc(F)cc3)cc2)cc(C)c1O | 1.84 |  |  |  |  |  |  |  |  | 8.87 |  |  |  |
| CC(=O)Nc1c(C)cc(/N=N/c2ccc(S(=O)(=O)Nc3ccccn3)cc2)cc1C |  |  |  |  |  |  |  |  |  |  |  |  | inhibition [1]: inactive; inhibition [11]: inactive |
| COc1ccc(NS(=O)(=O)c2ccc(/N=N/c3cc(C)c(O)c(C)c3)cc2)cc1 | 6.48 |  |  |  |  |  |  |  |  | 6.59 |  |  |  |
| Cc1cc(/N=N/c2ccc(S(=O)(=O)Nc3ccc(C(=O)O)cn3)cc2)cc(C)c1O | 0.32 |  |  |  |  |  |  |  |  | 1.38 |  |  |  |
| O=S(=O)(Nc1ccccn1)c1ccc(/N=N/c2ccc(O)c(Br)c2)cc1 | 4.67 |  |  |  |  |  |  |  |  | 4.69 |  |  |  |
| Cc1cc(/N=N/c2ccc(S(=O)(=O)Nc3ccc(C(N)=O)cc3)cc2)cc(C)c1O | 9.6 |  |  |  |  |  |  |  |  | 12.2 |  |  |  |
| Cc1cc(/N=N/c2ccc(S(=O)(=O)NCc3ccc(C(F)(F)F)cc3)cc2)cc(C)c1O | > 100 |  |  |  |  |  |  |  |  | > 100 |  |  |  |
| COc1c(C)cc(/N=N/c2ccc(S(=O)(=O)Nc3ccccn3)cc2)cc1C |  |  |  |  |  |  |  |  |  |  |  |  | inhibition [1]: inactive; inhibition [11]: inactive |
